In ChEMBL document CHEMBL4814057, “4-4-(Anilinomethyl)-3-[4-(trifluoromethyl)phenyl]-1H-pyrazol-1-ylbenzoic acid derivatives as potent anti-gram-positive bacterial agents” (Eur J Med Chem, 2021):
Converted amounts (≈) assume the structure as drawn. The source made the active and inactive calls. No cut-off for these calls is given here.

Legend:
Staphylococcus aureus [1] = assay: Antimicrobial activity against methicillin-resistant Staphylococcus aureus ATCC 33592 assessed as bacterial growth inhibitions by CLSI protocol based microdilution method; assay type: functional
Staphylococcus aureus [2] = assay: Inhibition of protein synthesis in Staphylococcus aureus ATCC 29213 at 4 times MIC measured by liquid scintillation counter; assay type: functional
Enterococcus faecalis [3] = assay: Antibiofilm activity against Enterococcus faecalis ATCC 29212 assessed as destruction of biofilm formation at 2 times MIC after 24 hrs by crystal violet staining based assay relative to control; assay type: functional
Method in brief: (§1)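 Overnight culture brought to 0.5 McFarland in PBS, diluted 1:100 in CAMHB with 1% glucose. Inhibition: cells plus compound (in DMSO) at 2x, 1x, 0.5xMIC, 24 h at 35 °C, triplicate. Destruction: 24 h biofilm grown without drug, washed, fresh medium with compound, further 24 h. Then washed, dried, 0.1% crystal violet, solubilized in 33% acetic acid, OD 620 nm. Controls are DMSO-only and broth-only wells.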

[4] = Toxicity in CD1 mouse assessed as effect on potassium level at 50 mg/kg, ip administered as single dose measured after 24 hrs; assay type: organism-based; conditions: in vivo
Method in brief: (§2)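 Male CD-1 mice, 8 weeks, 32–37 g, n = 10 per dose. Single IP injection at 5, 20 or 50 mg/kg in 0.9% saline, filter-sterilized; saline vehicle group. Blood taken by cardiac puncture 24 h later. 14 plasma markers measured on a chemistry panel, reported as mean ± SE. Toxicity judged by significance versus controls, normal ranges, dose-dependence and consistency across organ markers.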

Staphylococcus aureus [5] = assay: Inhibition of lipid synthesis in Staphylococcus aureus ATCC 29213 at 4 times MIC measured by liquid scintillation counter; assay type: functional
Method in brief: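 Early-exponential cells in CAMHBII with drug in triplicate. Lipids extracted with chloroform/water, centrifuged, organic phase dried, then scintillation counted.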

Staphylococcus aureus [6] = assay: Inhibition of RNA synthesis in Staphylococcus aureus ATCC 29213 at 4 times MIC measured by liquid scintillation counter; assay type: functional
Method in brief: (§3)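 Early-exponential cells in CAMHB added to drug (40x stock) in triplicate, with a no-drug control. After 30 min pre-incubation at room temperature, [3H]thymidine 3.0 µCi/tube (DNA) or [3H]uridine 0.5 µCi/tube (RNA) added for 30 min at room temperature. Stopped with cold TCA, precipitate filtered and washed, then scintillation counted.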

Enterococcus faecalis [7] = assay: Antimicrobial activity against vancomycin-susceptible Enterococcus faecalis ATCC 29212 assessed as bacterial growth inhibitions by CLSI protocol based microdilution method
Enterococcus faecium [8] = assay: Antimicrobial activity against vancomycin-resistant Enterococcus faecium clinical isolate 1091563 by CLSI-based broth microdilution assay; assay type: functional
[9] = Toxicity in CD1 mouse assessed as effect on total protein level at 50 mg/kg, ip administered as single dose measured after 24 hrs; assay type: organism-based; conditions: in vivo; method in brief: as §2
Staphylococcus aureus [10] = assay: Antimicrobial activity against methicillin-resistant Staphylococcus aureus ATCC 33591 assessed as bacterial growth inhibitions by CLSI protocol based microdilution method; assay type: functional
Enterococcus faecalis [11] = assay: Antibacterial activity against vancomycin-intermediate Enterococcus faecalis ATCC 29212 assessed as bacterial growth inhibition by measuring fold increase in MIC after14 passages by broth dilution method; assay type: functional, organism-based
Enterococcus faecium [12] = assay: Antimicrobial activity against vancomycin-resistant Enterococcus faecium clinical isolate 1100440 by CLSI-based broth microdilution assay; assay type: functional
Enterococcus faecalis [13] = assay: Antibiofilm activity against Enterococcus faecalis ATCC 29212 assessed as inhibition of biofilm formation at 2 times MIC after 24 hrs by crystal violet staining based assay relative to control; assay type: functional; design: scale not given: the % may be the effect or the level left; method in brief: as §1
[14] = Toxicity in CD1 mouse assessed as effect on calcium level at 50 mg/kg, ip administered as single dose measured after 24 hrs; assay type: organism-based; conditions: in vivo; method in brief: as §2
[15] = Toxicity in CD1 mouse assessed as effect on kidney 50 mg/kg, ip administered as single dose measured after 24 hrs by TUNEL assay; assay type: organism-based; conditions: in vivo
Method in brief: (§4)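 Male CD-1 mice, single IP 50 mg/kg in saline; saline control. Acetaminophen 300 mg/kg and cisplatin 20 mg/kg IP as positive controls. At 24 h, liver and kidney paraffin-embedded, 5-µm sections, TUNEL stained with DAPI counterstain, imaged by fluorescence microscopy.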

Staphylococcus aureus [16] = assay: Antimicrobial activity against methicillin-sensitive Staphylococcus aureus ATCC 29213 by CLSI-based broth microdilution assay; assay type: functional
Staphylococcus aureus [17] = assay: Antibiofilm activity against Staphylococcus aureus ATCC 25923 assessed as destruction of biofilm formation at 0.5 times MIC after 24 hrs by crystal violet staining based assay relative to control; assay type: functional, organism-based; method in brief: as §1
Staphylococcus aureus [18] = assay: Antimicrobial activity against antibiotic-resistant Staphylococcus aureus BM-2312 assessed as bacterial growth inhibitions by CLSI protocol based microdilution method; assay type: functional
[19] = Toxicity in CD1 mouse assessed as effect on creatine level at 50 mg/kg, ip administered as single dose measured after 24 hrs; assay type: organism-based; conditions: in vivo; method in brief: as §2
[20] = Toxicity in CD1 mouse assessed as effect on liver 50 mg/kg, ip administered as single dose measured after 24 hrs by TUNEL assay; assay type: organism-based; conditions: in vivo; method in brief: as §4
[21] = Selectivity index, ratio of IC50 for cytotoxicity against human HEK-293T cells to MIC of antimicrobial activity against methicillin-susceptible Staphylococcus aureus ATCC 25923; assay type: toxicity, cell-based; conditions: read-out: Selectivity Index
[22] = Toxicity in CD1 mouse assessed as effect on globulin level at 50 mg/kg, ip administered as single dose measured after 24 hrs; assay type: organism-based; conditions: in vivo; method in brief: as §2
Enterococcus faecium [23] = assay: Antimicrobial activity against vancomycin-resistant Enterococcus faecium clinical isolate 1091282 by CLSI-based broth microdilution assay; assay type: functional
Staphylococcus aureus [24] = assay: Antimicrobial activity against methicillin-resistant Staphylococcus aureus ATCC 700699 assessed as bacterial growth inhibitions by CLSI protocol based microdilution method; assay type: functional
Bacillus subtilis = assay: Antimicrobial activity against Bacillus subtilis ATCC 6623 assessed as bacterial growth inhibitions by CLSI protocol based microdilution method; assay type: functional
Method in brief: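 Broth microdilution starting at 50 µg/ml with 2-fold serial dilutions; run in triplicate.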

Enterococcus faecium [25] = assay: Antimicrobial activity against vancomycin-resistant Enterococcus faecium ATCC 700221 assessed as bacterial growth inhibitions by CLSI protocol based microdilution method; assay type: functional
[26] = Toxicity in CD1 mouse assessed as blood plasma albumin level at 50 mg/kg, ip administered as single dose measured after 24 hrs; assay type: organism-based; conditions: in vivo; method in brief: as §2
Staphylococcus aureus [27] = assay: Antibacterial activity against methicillin resistant Staphylococcus aureus ATCC 700699 persisters assessed as reduction in viability at 8 times MIC measured within 4 hrs by colony counting method; assay type: functional; conditions: time hrs <=4
Method in brief: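 Stationary-phase S. aureus from overnight CAMHB culture (35 °C, 200 rpm), washed thrice in PBS, diluted to ~5 × 10^8 CFU/ml. Incubated with antibiotic at 35 °C, 200 rpm. Aliquots taken at set times, washed, serially diluted in PBS, drop-plated (6 × 6) on TSA with 5% sheep blood. Colonies counted after 18–20 h at 35 °C. Triplicates.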

[28] = Toxicity in CD1 mouse assessed as effect on alanine transferase level at 50 mg/kg, ip administered as single dose measured after 24 hrs; assay type: organism-based; conditions: in vivo; method in brief: as §2
Staphylococcus aureus [29] = assay: Inhibition of RNA synthesis in Staphylococcus aureus ATCC 29213 at 0.25 times MIC measured by liquid scintillation counter; assay type: functional; method in brief: as §3

`O=C(O)c1ccc(-n2cc(CNc3cc(F)cc(C(F)(F)F)c3)c(-c3ccc(C(F)(F)F)cc3)n2)cc1` showed an MIC (Staphylococcus aureus [1]) of 0.78 µg/mL (≈ 1.49 µM), an inhibition (Staphylococcus aureus [2]) of 100% and an Activity (Enterococcus faecalis [3]) of 85%. For the same molecule, the Activity [4] was “Non-Toxic”, the “inhibition (INH)” value (Staphylococcus aureus [5]) was 100% and the “inhibition (INH)” value (Staphylococcus aureus [6]) was 98%. For the same molecule, the MIC (Enterococcus faecalis [7]) was 1.56 µg/mL (≈ 2.98 µM), the MIC (Enterococcus faecium [8]) was 4 µg/mL (≈ 7.64 µM) and the Activity [9] was “Non-Toxic”. The MIC (Staphylococcus aureus [10]) was 0.39 µg/mL (≈ 0.745 µM), the Activity (Enterococcus faecalis [11]) was “inactive” and the MIC (Enterococcus faecium [12]) was 4 µg/mL (≈ 7.64 µM). For the same molecule, the Activity (Enterococcus faecalis [13]) was 90%, the Activity [14] was “Non-Toxic” and the Activity [15] was “Non-Toxic”. For the same molecule, the MIC (Staphylococcus aureus [16]) was 2 µg/mL (≈ 3.82 µM), the Activity (Staphylococcus aureus [17]) was “inactive” and the MIC (Staphylococcus aureus [18]) was 0.78 µg/mL (≈ 1.49 µM). For the same molecule, the Activity [19] was “Non-Toxic”, the Activity [20] was “Non-Toxic” and the selectivity ratio [21] was 13. For the same molecule, the Activity [22] was “Non-Toxic”, the MIC (Enterococcus faecium [23]) was 2 µg/mL (≈ 3.82 µM) and the MIC (Staphylococcus aureus [24]) was 0.78 µg/mL (≈ 1.49 µM). For the same molecule, the MIC (Bacillus subtilis) was 0.78 µg/mL (≈ 1.49 µM), the MIC (Enterococcus faecium [25]) was 0.78 µg/mL (≈ 1.49 µM) and the Activity [26] was “Non-Toxic”. For the same molecule, the Activity (Staphylococcus aureus [27]) was 3 log10CFU/ml, the Activity [28] was “Non-Toxic” and the “inhibition (INH)” value (Staphylococcus aureus [29]) was 15.5%.
